Bioassay records (PubChem)
This is a sample that favours compounds with a hit; in the whole collection about 1.5% have one here.
CCR6 antag: blocks CCL20-driven beta-arrestin recruitment at human CCR6; P51684; inhibition, % at 20 µM; CHO-K1 CCR6 PathHunter beta-arrestin, luminescence, CCL20-stimulated; 340,000 compounds, 0.49% hits;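 active = compounds whose inhibition of the agonist-driven luminescence signal at 20 µM reaches about 50%, limit read from the data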;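 note: cells stimulated with CCL20 at 14 nM final; plate controls were DMSO with CCL20 for no effect and DMSO without agonist for full effect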
Target sequence (P51684 whole entry, looked up): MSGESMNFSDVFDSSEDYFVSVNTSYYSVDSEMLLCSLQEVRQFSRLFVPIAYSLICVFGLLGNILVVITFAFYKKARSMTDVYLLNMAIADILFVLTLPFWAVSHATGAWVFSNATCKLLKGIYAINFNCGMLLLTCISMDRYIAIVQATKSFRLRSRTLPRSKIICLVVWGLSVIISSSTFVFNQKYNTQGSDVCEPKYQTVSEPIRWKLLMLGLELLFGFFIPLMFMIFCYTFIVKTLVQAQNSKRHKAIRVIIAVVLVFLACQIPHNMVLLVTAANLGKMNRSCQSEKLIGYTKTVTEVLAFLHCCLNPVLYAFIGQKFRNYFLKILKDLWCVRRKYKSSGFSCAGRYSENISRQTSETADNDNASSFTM
CXCR6 inh: inhibitors of human CXCR6 receptor; CHO-K1 PathHunter CXCR6 beta-arrestin, luminescence; inhibition, % at 20 µM; 360,000 compounds, 0.36% hits; AID 602244; in the data active = inhibition above about 34%, passing the limit was not always enough;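 note: antagonist mode with CXCL16 agonist at 10 nM final; 0% = 10 nM CXCL16 with DMSO and 100% = unstimulated wells without agonist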
APJ antagonist: antagonists of human APJ apelin receptor. P35414. CHO-K1 APJ beta-arrestin complementation, luminescence. inhibition, % at 20 µM. 330,000 compounds, 0.32% hits. AID 2521;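 active = inhibition above about 40% at 20 µM, limit read from the data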;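 note: cells challenged with 10 nM apelin-13 agonist together with compound; plate controls were apelin-13 plus DMSO wells for no effect and DMSO wells lacking apelin-13 for full effect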
EBI2 block: EBI2 (human) antagonism. EBI2 beta-arrestin recruitment, luminescence, 7a,25-OHC stimulated. 360,000 compounds, 0.81% hits. P32249. inhibition, % at 5 µM; in the data active = inhibition above about 38%;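 note: enzyme fragment complementation signal reports receptor beta-arrestin coupling in cells; 0% = agonist plus DMSO wells and 100% = wells without agonist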
APJ ag: APJ receptor agonism | P35414 | CHO-K1 APJ PathHunter beta-arrestin, luminescence; 0% DMSO wells, 100% apelin | activation, % at 20 µM | 330,000 compounds, 0.11% hits | AID 2520;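 active = activation more than six SD over the plate average, tested at 20 µM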;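 note: 0% = DMSO alone and 100% = apelin-13 at 10 nM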
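Assay system: CHO-K1 cells stably expressing ProLink-tagged human APJ and arrestin–beta-gal acceptor. Compound dosing: 20 µM single point, 1% DMSO. Times: 16-18 h seeding, 90 min dark compound exposure, 60 min detection. Detection: beta-gal luminescence. Evaluation: APJ–arrestin association signal. Controls: negative DMSO alone, positive Apelin-13 at 10 nM.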
EBI2 antag conf: confirmation of human EBI2 receptor antagonists; shares compounds with EBI2 block; EBI2 beta-arrestin luminescence, 7a,25-OHC antagonism; 2,400 compounds, 29% hits; inhibition, % at 5 µM;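 active = inhibition of at least 50%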
EBI2 agonist: activates EBI2, counter-screen for EBI2 antagonists. shares compounds with EBI2 block. EBI2-expressing cells, agonist mode, luminescence, 60 min; 0% vehicle, 100% 7α,25-dihydroxycholesterol control. activation, % at 5 µM. 2,400 tested, under 10 active. AID 652000;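 active = activation of at least 50%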
bGal counter: inhibits E. coli beta-galactosidase, counter-screen for EBI2 antagonists; purified beta-galactosidase, luminescent Galacton Star, 15 min; shares compounds with EBI2 block; 2,400 compounds, 1% hits; inhibition, % at 5 µM; AID 652176;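 active = replicate-average signal at least 3 plate SD below neutral wells, shown as high inhibition, flagging enzyme-inhibiting false positives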;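 note: 0% = DMSO wells with enzyme and 100% = wells lacking enzyme; higher means stronger loss of beta-gal luminescence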
* hit, by the source's call.

Cc1ccc(C)c(S(=O)(=O)N2CCN(C(=O)CSc3ccccc3)CC2)c1 was read as CCR6 antag 8, CXCR6 inh 11, APJ antagonist 3, EBI2 block 57*, APJ ag 2, EBI2 antag conf 62*, EBI2 agonist 1 and bGal counter 6.
COc1ccc(-n2nnnc2C(c2cc3ccccc3o2)N2CCN(C/C=C/c3ccccc3)CC2)cc1 (stereo not given) was read as CXCR6 inh 5 and EBI2 block 39.
`Cc1cc(Br)cn2c(Cc3ccsc3)c(C(C)(C)C)nc12` gave CXCR6 inh -6 and EBI2 block -5.
For Cc1ccc(C(C)C)c(OCC(=O)N2CCN(c3ncccn3)CC2)c1 the results were CCR6 antag -1, CXCR6 inh 4, APJ antagonist 0, EBI2 block 48*, APJ ag 0, EBI2 antag conf 44, EBI2 agonist 0 and bGal counter 0.
`COc1ccc(/C=N/n2cnc3c(sc(=S)n3-c3ccccc3)c2=O)cc1` gave CCR6 antag 13, CXCR6 inh 2, APJ antagonist -7, EBI2 block 51*, APJ ag -5, EBI2 antag conf 26, EBI2 agonist -2 and bGal counter -13.
Screening CCCc1nc2c(C)cc(Br)cn2c1Cc1ccccc1C(F)(F)F returned CXCR6 inh 10 and EBI2 block 10.
O=C(c1cc2c(ccc3ccccc32)o1)N1CCCCC1 was read as CCR6 antag 8, CXCR6 inh -3, APJ antagonist 2, EBI2 block 51*, APJ ag -5, EBI2 antag conf 27, EBI2 agonist 0 and bGal counter 6.
For COc1cc(-c2nc3ccc(C)cn3c2NCc2ccccc2)ccc1SC1CCCCC1 the results were CCR6 antag 35, CXCR6 inh 15, APJ antagonist -24, EBI2 block 72*, APJ ag 0, EBI2 antag conf 55*, EBI2 agonist 2 and bGal counter -1.
O=C(Nc1nnc([C@@H]2C[C@H](O)[C@@H](CO)O2)s1)Nc1ccccc1Oc1ccccc1 was read as CXCR6 inh -4 and EBI2 block 0.
Screening C/C=C/c1cccc(-c2nc(C(=O)NC3Cc4ccccc4C3)cc3c2[C@@H](CCO)N(C(C)=O)C3)c1 returned CXCR6 inh -5 and EBI2 block 9.
For O=C(/C=C/c1ccc(F)cc1)NCCC1=CCCCC1 the results were CCR6 antag -6, CXCR6 inh -4, APJ antagonist 12, EBI2 block 55*, APJ ag -3, EBI2 antag conf 45, EBI2 agonist 2 and bGal counter 2.
COc1ccc(CCNC(=O)c2ccc(OCc3c(C)noc3C)c(OC)c2)cc1 was read as CCR6 antag 6, CXCR6 inh 3, APJ antagonist 2, EBI2 block -5 and APJ ag 1.
For COc1ccc(CC(=O)Nc2cc(S(=O)(=O)N3CCOCC3)ccc2N2CCCC2)c(OC)c1 the results were CCR6 antag 0, CXCR6 inh 2 and EBI2 block -19.
`CC(C)(C)NC(=O)C1C(c2ccc(C(F)(F)F)cc2)=Nc2ccccc2N1C(=O)c1cccc2ccccc12` (stereo not given) gave EBI2 block 9.
For O=C(/C=C/c1cn(-c2ccccc2)nc1-c1cccnc1)c1ccco1 the results were CCR6 antag 14, CXCR6 inh 8, APJ antagonist -4, EBI2 block 44*, APJ ag 1, EBI2 antag conf 65*, EBI2 agonist 3 and bGal counter 2.
